Data: ChEMBL document CHEMBL4665845, “CRISPR-Cas9 Genome-Wide Knockout Screen Identifies Mechanism of Selective Activity of Dehydrofalcarinol in Mesenchymal Stem-like Triple-Negative Breast Cancer Cells” (2020)
Activity calls are given as the source filed them. The calls are words filed in the database; no cut-off is given here.

Assays:
MDA-MB-231 [1] = assay: Cytotoxicity against human MDA-MB-231 cells assessed as reduction in cell viability at 0.03 to 3 uM after 48 hrs by SRB assay; format: functional, cell-based; details: dose microM 0.03-3, time 48.0 hrs
MDA-MB-453 [2] = assay: Cytotoxicity against human MDA-MB-453 cells assessed as reduction in cell viability at 0.03 to 3 uM after 48 hrs by SRB assay; format: functional, cell-based; details: dose microM 0.03-3, time 48.0 hrs
BT-549 [3] = assay: Growth inhibition of human BT-549 cells after 48 hrs by SRB assay; format: functional
MDA-MB-231 [4] = assay: Growth inhibition of human MDA-MB-231 cells after 48 hrs by SRB assay; format: functional
How it was run: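 Cells were exposed to compound for 48 h, and growth was read by sulforhodamine B staining. TGI (total growth inhibition concentration, μM) was taken from concentration–response curves, n = 3, means ± SEM. MDA-MB-231 cells were grown in IMEM with 10% FBS at 37 °C in 5% CO2.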

Homo sapiens = species on record: Homo sapiens; assay: Selectivity index, ratio of TGI for growth inhibitor of human BT-549 to TGI for growth inhibitor of human MDA-MB-231; format: functional
MDA-MB-231 [5] = assay: Cytotoxicity against human MDA-MB-231 cells assessed as reduction in cell viability at 0.03 to 3 uM after 48 hrs in presence of GW9662 by SRB assay; format: functional, cell-based; details: dose microM 0.03-3, time 48.0 hrs
RD = assay: Antiproliferative activity against human RDES cells assessed as reduction in cell viability after 48 hrs by SRB assay; format: functional, cell-based
[6] = molecular target: Ribosomal protein S6 kinase beta-1 (Homo sapiens) (UniProt P23443); assay: Inhibition of phosphorylation of P70S6K at T389 residue in human MDA-MB-231 cells at 300 nM preincubated for 6 hrs followed FBS-stimulation and measured after 0.25 to 2 hrs by immunoblotting analysis; format: cell-based; details: time hrs <=8
Ribosomal protein S6 kinase beta-1 (Homo sapiens), sequence (P23443 whole entry, looked up): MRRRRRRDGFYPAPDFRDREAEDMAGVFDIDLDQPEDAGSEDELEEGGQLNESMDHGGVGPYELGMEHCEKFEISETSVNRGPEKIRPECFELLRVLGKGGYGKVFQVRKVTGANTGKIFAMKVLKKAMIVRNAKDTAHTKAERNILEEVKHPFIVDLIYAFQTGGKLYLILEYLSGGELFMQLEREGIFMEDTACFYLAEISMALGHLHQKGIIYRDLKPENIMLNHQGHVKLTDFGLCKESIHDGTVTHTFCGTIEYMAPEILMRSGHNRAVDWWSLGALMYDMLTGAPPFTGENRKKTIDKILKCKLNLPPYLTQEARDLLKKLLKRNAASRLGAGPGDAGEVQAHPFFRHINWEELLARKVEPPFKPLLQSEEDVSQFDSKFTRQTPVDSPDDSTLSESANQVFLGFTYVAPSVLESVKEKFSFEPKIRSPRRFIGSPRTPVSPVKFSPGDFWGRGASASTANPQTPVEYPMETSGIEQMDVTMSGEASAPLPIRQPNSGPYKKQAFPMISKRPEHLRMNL

MDA-MB-231 [7] = assay: Induction of cell cycle arret in human MDA-MB-231 cells assessed as S phase accumulation at LC50 concentration after 18 hrs by Krishan's staining based cell analyzer method; format: functional
How it was run: (§1)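 MDA-MB-231 cells were treated at the LC50 concentration for 18 h, and cell cycle distribution was then assessed.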

A673 = assay: Antiproliferative activity against human A673 cells assessed as reduction in cell viability after 48 hrs by SRB assay; format: functional, cell-based
[8] = Ratio of TGI for cytotoxicity against HSD17B11 siRNA knock-out human MDA-MB-231 cells to TGI for cytotoxicity against human MDA-MB-231 cells; format: functional
How it was run: (§2)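 MDA-MB-231 cells were reverse-transfected with HSD17B11 siRNA (12.5 nM final, 0.025% RNAiMAX, antibiotic-free medium) or mock for 48 h. Cells were then replated, allowed to attach for 4–6 h, and treated for 48 h. Read-out was SRB viability and TGI, n = 3. Knockdown vs mock was compared by paired two-tailed t-test.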

MDA-MB-231 [9] = assay: Effect on Erk1/2 regulation in human MDA-MB-231 cells at 300 nM preincubated for 6 hrs followed FBS-stimulation and measured after 0.25 to 2 hrs by immunoblotting analysis; format: functional, cell-based; details: time hrs <=8
MDA-MB-231 [10] = assay: Cytotoxicity against human MDA-MB-231 cells harboring CRISPR/Cas9 assessed as reduction in cell viability at 300 nM by SRB assay; format: functional, cell-based
TC-32 = assay: Antiproliferative activity against human TC-32 cells assessed as reduction in cell viability after 48 hrs by SRB assay; format: functional, cell-based
MDA-MB-231 [11] = assay: Effect on P70S6K regulation in human MDA-MB-231 cells at 300 nM preincubated for 6 hrs followed FBS-stimulation and measured after 0.25 to 2 hrs by immunoblotting analysis; format: functional, cell-based; details: time hrs <=8
SK-ES1 = assay: Antiproliferative activity against human SK-ES1 cells assessed as reduction in cell viability after 48 hrs by SRB assay; format: functional, cell-based
[12] = molecular target: Mitogen-activated protein kinase; ERK1/ERK2 (Homo sapiens) (UniProt P27361+P28482); assay: Inhibition of phosphorylation of Erk1/2 in human MDA-MB-231 cells at 300 nM preincubated for 6 hrs followed FBS-stimulation and measured after 0.25 to 2 hrs by immunoblotting analysis; format: cell-based; details: time hrs <=8
Mitogen-activated protein kinase; ERK1/ERK2 (Homo sapiens), sequence (P27361 whole entry, looked up): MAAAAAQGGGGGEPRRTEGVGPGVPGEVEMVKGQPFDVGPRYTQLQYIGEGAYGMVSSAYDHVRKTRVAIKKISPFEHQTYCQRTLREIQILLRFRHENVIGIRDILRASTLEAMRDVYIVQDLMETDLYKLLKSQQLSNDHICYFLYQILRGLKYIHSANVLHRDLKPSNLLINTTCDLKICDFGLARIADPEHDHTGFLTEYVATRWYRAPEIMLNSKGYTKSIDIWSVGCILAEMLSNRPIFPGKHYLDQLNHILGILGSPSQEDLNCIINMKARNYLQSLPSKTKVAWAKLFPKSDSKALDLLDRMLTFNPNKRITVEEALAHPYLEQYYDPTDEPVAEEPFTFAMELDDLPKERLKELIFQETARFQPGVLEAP
Mitogen-activated protein kinase; ERK1/ERK2 (Homo sapiens), sequence (P28482 whole entry, looked up): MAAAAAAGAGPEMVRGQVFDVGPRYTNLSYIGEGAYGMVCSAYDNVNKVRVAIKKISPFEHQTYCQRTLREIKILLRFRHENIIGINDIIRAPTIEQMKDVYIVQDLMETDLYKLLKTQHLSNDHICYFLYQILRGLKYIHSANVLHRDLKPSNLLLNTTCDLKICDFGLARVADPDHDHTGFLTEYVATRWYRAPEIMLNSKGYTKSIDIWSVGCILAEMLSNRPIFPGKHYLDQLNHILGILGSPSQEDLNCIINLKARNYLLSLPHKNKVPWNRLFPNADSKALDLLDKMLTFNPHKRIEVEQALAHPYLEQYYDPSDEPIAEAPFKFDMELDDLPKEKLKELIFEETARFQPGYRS

BT-549 [13] = assay: Cytotoxicity against human BT-549 cells over expressing HSD17B11 assessed as reduction in cell viability at 1 to 10 uM by SRB assay; format: functional, cell-based; details: dose microM 1-10
How it was run: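 BT-549 cells were transfected with a plasmid expressing HSD17B11-GFP from a constitutive CMV promoter, with mock-transfected cells as control. Overexpression was confirmed by immunoblot, and sensitivity was measured by SRB assay.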

MDA-MB-231 [14] = assay: Induction of cell cycle arret in human MDA-MB-231 cells assessed as G1 phase accumulation at LC50 concentration after 18 hrs by Krishan's staining based cell analyzer method; format: functional; how it was run: as §1
MDA-MB-231 [15] = assay: Effect on Akt regulation in human MDA-MB-231 cells at 300 nM preincubated for 6 hrs followed FBS-stimulation and measured after 0.25 to 2 hrs by immunoblotting analysis; format: functional, cell-based; details: time hrs <=8
MDA-MB-231 [16] = assay: Induction of cell cycle arret in human MDA-MB-231 cells assessed as G2/M phase accumulation at LC50 concentration after 18 hrs by Krishan's staining based cell analyzer method; format: functional; how it was run: as §1
[17] = molecular target: Serine/threonine-protein kinase AKT (Homo sapiens) (UniProt P31751+Q9Y243+P31749); assay: Inhibition of phosphorylation of Akt at S473 residue in human MDA-MB-231 cells at 300 nM preincubated for 6 hrs followed FBS-stimulation and measured after 0.25 to 2 hrs by immunoblotting analysis; format: cell-based; details: time hrs <=8
Serine/threonine-protein kinase AKT (Homo sapiens), sequence (P31749 whole entry, looked up): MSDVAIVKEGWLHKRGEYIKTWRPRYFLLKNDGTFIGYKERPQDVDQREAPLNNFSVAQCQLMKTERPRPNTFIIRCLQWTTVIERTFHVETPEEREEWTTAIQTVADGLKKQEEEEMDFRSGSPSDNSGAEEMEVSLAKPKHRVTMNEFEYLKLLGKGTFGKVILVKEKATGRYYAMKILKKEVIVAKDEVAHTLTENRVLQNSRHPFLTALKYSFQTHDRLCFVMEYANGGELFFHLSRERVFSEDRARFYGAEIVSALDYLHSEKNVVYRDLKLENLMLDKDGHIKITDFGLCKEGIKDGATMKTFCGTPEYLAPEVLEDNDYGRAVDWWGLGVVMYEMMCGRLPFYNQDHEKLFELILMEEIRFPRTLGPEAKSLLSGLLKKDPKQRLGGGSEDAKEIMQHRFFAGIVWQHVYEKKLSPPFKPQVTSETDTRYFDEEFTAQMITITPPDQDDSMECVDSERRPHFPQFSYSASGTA
Serine/threonine-protein kinase AKT (Homo sapiens), sequence (P31751 whole entry, looked up): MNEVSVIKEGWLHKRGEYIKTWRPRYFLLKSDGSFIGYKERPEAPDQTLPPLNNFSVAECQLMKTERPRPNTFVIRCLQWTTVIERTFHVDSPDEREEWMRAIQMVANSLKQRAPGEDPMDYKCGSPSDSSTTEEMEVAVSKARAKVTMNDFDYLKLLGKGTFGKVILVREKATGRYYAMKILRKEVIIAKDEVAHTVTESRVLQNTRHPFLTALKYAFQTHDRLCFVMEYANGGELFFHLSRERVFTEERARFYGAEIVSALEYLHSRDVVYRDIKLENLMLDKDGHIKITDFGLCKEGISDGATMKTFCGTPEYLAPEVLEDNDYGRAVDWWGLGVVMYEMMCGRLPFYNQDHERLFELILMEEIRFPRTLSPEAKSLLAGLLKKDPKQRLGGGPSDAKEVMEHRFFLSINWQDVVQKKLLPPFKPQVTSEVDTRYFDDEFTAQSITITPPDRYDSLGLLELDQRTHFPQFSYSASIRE
Serine/threonine-protein kinase AKT (Homo sapiens), sequence (Q9Y243 whole entry, looked up): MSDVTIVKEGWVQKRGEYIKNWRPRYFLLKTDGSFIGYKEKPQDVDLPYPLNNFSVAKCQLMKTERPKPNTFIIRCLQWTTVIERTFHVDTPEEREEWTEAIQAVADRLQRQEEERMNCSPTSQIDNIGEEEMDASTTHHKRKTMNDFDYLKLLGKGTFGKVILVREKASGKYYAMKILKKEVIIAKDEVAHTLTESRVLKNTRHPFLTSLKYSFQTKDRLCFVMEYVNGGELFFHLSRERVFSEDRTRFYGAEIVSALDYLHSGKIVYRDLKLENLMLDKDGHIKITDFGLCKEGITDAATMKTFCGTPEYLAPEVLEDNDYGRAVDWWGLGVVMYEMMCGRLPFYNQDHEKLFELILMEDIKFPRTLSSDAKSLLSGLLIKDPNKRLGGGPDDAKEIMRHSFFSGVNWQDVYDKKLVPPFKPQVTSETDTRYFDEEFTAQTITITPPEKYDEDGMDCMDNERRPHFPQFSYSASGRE

MDA-MB-231 [18] = assay: Cytotoxicity against CRISPR/Cas9-mediated HSD17B11 knock-out human MDA-MB-231 cells at 1 uM incubated for 2 weeks; format: functional, cell-based
How it was run: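 Doxycycline-inducible Cas9 MDA-MB-231 cells were transduced with the pooled Brunello sgRNA lentiviral library (0.005 μg/mL polybrene, 5 h), then selected in 1 μg/mL puromycin for 72 h. Cas9 was induced with 50 ng/mL doxycycline for 48 h. Cells were treated with 1 μM for 14 days, refreshing medium and compound every 3–4 days, and recovered 2 days before sgRNA sequencing. Enrichment was compared with input and vehicle.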

MDA-MB-231 [19] = assay: Cytotoxicity against HSD17B11 siRNA knock-out human MDA-MB-231 cells assessed as reduction in cell viability at 300 nM incubated for 48 hrs by SRB assay; format: functional, cell-based; how it was run: as §2
MDA-MB-453 [20] = assay: Cytotoxicity against human MDA-MB-453 cells assessed as reduction in cell viability at 0.03 to 3 uM after 48 hrs in presence of GW9662 by SRB assay; format: functional, cell-based; details: dose microM 0.03-3, time 48.0 hrs

CN(CCOc1ccc(CC2SC(=O)NC2=O)cc1)c1ccccn1 (configuration not stated)
Activity (MDA-MB-231 [1]): inactive
Activity (MDA-MB-453 [2]): inactive

O=C(Nc1ccccc1)c1cc([N+](=O)[O-])ccc1Cl
Activity (MDA-MB-231 [1]): inactive
Activity (MDA-MB-453 [2]): inactive

C=CCCCCC(O)/C=C/C#CC#CC(O)CC (mixture of isomers)
TGI (BT-549 [3]): > 10 µM
TGI (MDA-MB-231 [4]): 4.8 µM

C=C[C@@H](O)C#CC#C[C@@H](O)/C=C\CCCCCCC [FALCARINDIOL]
TGI (BT-549 [3]): 9 µM
Selectivity Index (Homo sapiens): 1.5
TGI (MDA-MB-231 [4]): 6 µM

C=CCCCCC/C=C\CC#CC#CC(O)C=C (mixture of isomers)
Activity (MDA-MB-231 [5]): Active
Activity (RD): Active
inhibition [6]: inactive
Activity (MDA-MB-231 [7]): inactive
Activity (A673): Active
Ratio [8]: 1.7
Activity (MDA-MB-231 [9]): inactive
Activity (MDA-MB-231 [10]): Active
Activity (TC-32): Active
Activity (MDA-MB-231 [11]): inactive
Activity (SK-ES1): Active
inhibition [12]: inactive
Activity (BT-549 [13]): inactive
Activity (MDA-MB-231 [14]): inactive
Activity (MDA-MB-231 [15]): inactive
Activity (MDA-MB-231 [16]): inactive
inhibition [17]: inactive
Activity (MDA-MB-231 [18]): inactive
Activity (MDA-MB-231 [19]): inactive
Activity (MDA-MB-453 [20]): Active

C=CCCCCC/C=C\CC#CC#CC(O)CC (configuration not stated)
TGI (BT-549 [3]): 7 µM
Selectivity Index (Homo sapiens): 2.1
TGI (MDA-MB-231 [4]): 3.3 µM

C=CCCCCCC(O)/C=C/C#CC#CC(O)CC (mixture of isomers)
TGI (BT-549 [3]): > 5 µM
TGI (MDA-MB-231 [4]): 4.3 µM

C=CCCC/C=C\CC#CC#CC(O)C=C (mixture of isomers)
TGI (BT-549 [3]): 2.4 µM
Selectivity Index (Homo sapiens): 4.9
TGI (MDA-MB-231 [4]): 0.49 µM
